From ChEMBL document CHEMBL3244181, “Synthesis and biological activity of cocaine analogues. 2. 6H-[2]Benzopyrano[4,3-c]pyridin-6-ones” (J Med Chem, 1979)

Experiments:
[1] = Inhibition of [3H]norepinephrine reuptake at norepinephrine transporter in CD Charles River albino rat brain synaptosomes after 5 mins by scintillation counting analysis; type: subcellular
In short: (§1)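 Synaptosomes were taken from the 0.8/1.2 M sucrose gradient interface and resuspended in Krebs Ringer phosphate with pargyline (1.6 mg/100 mL) and glucose (237 mg/100 mL). They were incubated with unlabelled norepinephrine and [3H]norepinephrine for 5 min at 30 °C, quenched with cold buffer, and pelleted at 10000g. Pellet counts, minus post-incubation tracer blanks, gave % inhibition as (control − sample)/control cpm.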

Rattus norvegicus [2] = species: Rattus norvegicus; assay: Inhibition of [3H]norepinephrine reuptake at norepinephrine transporter in CD Charles River albino rat brain synaptosomes at 10^-5 M after 5 mins by scintillation counting analysis; type: subcellular; in short: as §1
[3] = target: Sodium-dependent dopamine transporter (Homo sapiens) (UniProt Q01959); assay: Inhibition of dopamine reuptake at DAT (unknown origin) at 10^-5 M
Chain of Sodium-dependent dopamine transporter (Homo sapiens) (Q01959 whole entry): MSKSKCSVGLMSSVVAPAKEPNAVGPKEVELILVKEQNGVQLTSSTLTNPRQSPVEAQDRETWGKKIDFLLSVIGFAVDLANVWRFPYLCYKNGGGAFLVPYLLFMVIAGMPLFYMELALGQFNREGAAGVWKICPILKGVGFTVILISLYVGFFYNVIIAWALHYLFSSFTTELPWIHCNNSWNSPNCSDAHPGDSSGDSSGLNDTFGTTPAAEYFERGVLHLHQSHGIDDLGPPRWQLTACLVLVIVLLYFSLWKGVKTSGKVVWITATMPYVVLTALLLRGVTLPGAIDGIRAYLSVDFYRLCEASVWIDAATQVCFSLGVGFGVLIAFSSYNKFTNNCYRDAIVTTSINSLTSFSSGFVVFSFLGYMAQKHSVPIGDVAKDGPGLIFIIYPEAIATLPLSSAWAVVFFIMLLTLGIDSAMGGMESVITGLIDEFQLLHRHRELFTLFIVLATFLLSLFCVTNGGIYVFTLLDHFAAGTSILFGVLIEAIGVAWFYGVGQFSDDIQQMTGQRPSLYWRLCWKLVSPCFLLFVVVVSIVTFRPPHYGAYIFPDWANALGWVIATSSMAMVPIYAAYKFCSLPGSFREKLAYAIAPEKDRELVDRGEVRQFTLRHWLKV

[4] = target: Sodium-dependent serotonin transporter (Homo sapiens) (UniProt P31645); assay: Inhibition of serotonin reuptake at SERT (unknown origin) at 10^-5 M
Chain of Sodium-dependent serotonin transporter (Homo sapiens) (P31645 whole entry, looked up): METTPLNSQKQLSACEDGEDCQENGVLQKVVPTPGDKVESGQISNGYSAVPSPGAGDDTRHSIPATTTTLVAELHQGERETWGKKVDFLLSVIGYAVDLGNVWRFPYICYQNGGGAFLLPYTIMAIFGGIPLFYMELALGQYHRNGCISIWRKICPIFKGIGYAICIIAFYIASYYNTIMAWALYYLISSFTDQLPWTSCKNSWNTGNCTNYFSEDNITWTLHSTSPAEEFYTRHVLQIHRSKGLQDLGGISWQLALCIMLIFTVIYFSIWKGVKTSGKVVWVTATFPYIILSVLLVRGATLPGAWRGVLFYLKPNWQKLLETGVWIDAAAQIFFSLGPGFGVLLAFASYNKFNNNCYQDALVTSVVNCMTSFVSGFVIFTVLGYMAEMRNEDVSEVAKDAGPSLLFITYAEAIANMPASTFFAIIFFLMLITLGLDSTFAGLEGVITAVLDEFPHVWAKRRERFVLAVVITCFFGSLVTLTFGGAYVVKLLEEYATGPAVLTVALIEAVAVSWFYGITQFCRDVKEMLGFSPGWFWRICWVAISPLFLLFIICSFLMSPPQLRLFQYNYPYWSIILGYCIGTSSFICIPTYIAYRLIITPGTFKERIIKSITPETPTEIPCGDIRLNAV

Rattus norvegicus [5] = species: Rattus norvegicus; assay: Inhibition of [3H]norepinephrine reuptake at norepinephrine transporter in rat brain at 10^-5 M by scintillation counting analysis; type: tissue-based

| SMILES | IC50 [1] | inhibition (Rattus norvegicus [2]) | inhibition [3] | inhibition [4] | inhibition (Rattus norvegicus [5]) |
| --- | --- | --- | --- | --- | --- |
| CN1[C@@H]2CC[C@H]1C[C@H](OC(=O)c1ccccc1)C2 | 5.6 µM | – | – | – | – |
| CN1CCc2oc(=O)c3ccccc3c2C1 | 320 µM | – | – | – | – |
| CN1CC[C@H]2OC(=O)c3ccccc3[C@H]2C1 (relative stereo) | 650 µM | 0% | – | – | – |
| CN1CC[C@H]2OC(=O)c3ccccc3[C@@H]2C1 (relative stereo) | 320 µM | 36% | 3% | 0% | 11% |
| COC(=O)[C@H]1[C@@H](OC(=O)c2ccccc2)C[C@@H]2CC[C@H]1N2C [COCAINE] | 0.575 µM | – | – | – | – |
